Experimental data: ChEMBL document CHEMBL2331090, “Benzoquinones and terphenyl compounds as phosphodiesterase-4B inhibitors from a fungus of the order Chaetothyriales (MSX 47445)” (J Nat Prod, 2013)
Values after ≈ are worked out from the molar mass of the structure shown. Active and inactive are the calls of the source. The calls are words filed in the database; no cut-off is given here.

Experiments:
MCF7 = experiment: Cytotoxicity against human MCF7 cells; assay type: functional, cell-based
Procedure, shortened: (§1)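 Panel of three human tumour lines: MCF-7 breast carcinoma, NCI-H460 large cell lung carcinoma and SF-268 astrocytoma. The cytotoxicity protocol follows the group's earlier reports.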

Staphylococcus aureus = experiment: Antibacterial activity against Staphylococcus aureus by agar plate diffusion assay; assay type: functional
Candida albicans = experiment: Antifungal activity against Candida albicans by agar plate diffusion assay; assay type: functional, organism-based
NCI-H460 = experiment: Cytotoxicity against human H460 cells; assay type: functional, cell-based; procedure, shortened: as §1
SF-268 = experiment: Cytotoxicity against human SF268 cells; assay type: functional, cell-based; procedure, shortened: as §1
[1] = molecular target: 3',5'-cyclic-AMP phosphodiesterase 4B (Homo sapiens, UniProt Q07343); experiment: Inhibition of human PDE4B2
3',5'-cyclic-AMP phosphodiesterase 4B, sequence (Q07343 whole entry): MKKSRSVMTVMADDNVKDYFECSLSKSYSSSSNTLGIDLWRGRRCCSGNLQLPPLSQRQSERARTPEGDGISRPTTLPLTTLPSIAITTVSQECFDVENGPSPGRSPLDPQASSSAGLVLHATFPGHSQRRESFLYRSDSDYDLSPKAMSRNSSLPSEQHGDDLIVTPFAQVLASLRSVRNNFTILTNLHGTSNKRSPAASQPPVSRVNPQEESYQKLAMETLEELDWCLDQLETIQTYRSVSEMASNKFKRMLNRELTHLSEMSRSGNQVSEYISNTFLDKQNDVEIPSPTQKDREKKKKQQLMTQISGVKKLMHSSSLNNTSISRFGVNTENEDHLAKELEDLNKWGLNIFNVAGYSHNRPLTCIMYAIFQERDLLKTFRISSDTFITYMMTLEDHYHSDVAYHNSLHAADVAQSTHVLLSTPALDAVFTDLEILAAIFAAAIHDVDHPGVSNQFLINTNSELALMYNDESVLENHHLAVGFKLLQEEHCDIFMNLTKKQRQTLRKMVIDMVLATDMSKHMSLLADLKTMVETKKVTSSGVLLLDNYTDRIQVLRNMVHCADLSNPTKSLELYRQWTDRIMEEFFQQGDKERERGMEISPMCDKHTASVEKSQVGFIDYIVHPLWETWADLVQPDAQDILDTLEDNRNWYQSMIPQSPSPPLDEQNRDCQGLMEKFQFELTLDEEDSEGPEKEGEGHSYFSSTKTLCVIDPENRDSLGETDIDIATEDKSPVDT

[2] = Inhibition of cGMP-PDE (unknown origin); set-up: species or system Homo sapiens
[3] = Inhibition of cAMP-PDE (unknown origin); set-up: species or system Homo sapiens

Row | SMILES | Activity (MCF7) | MIC (Staphylococcus aureus) [µg/mL] | Activity (Candida albicans) | Activity (NCI-H460) | Activity (SF-268) | IC50 [1] [µM] | IC50 [2] [µM] | IC50 [3] [µM]
1 | COc1c(O)c(-c2ccccc2)cc(O)c1-c1ccccc1 | Active | 25 (≈ 85.5 µM) | inactive | Active | Active | 31 |  | 
2 | COC1=C(c2ccccc2)C(=O)C(OC)=C(c2ccccc2)C1=O [BETULINAN A] | inactive |  |  | inactive | inactive | 44 |  | 
3 | COC1=C(c2ccccc2)C(=O)C=C(c2ccccc2)C1=O [BETULINAN C] | Active | 25 (≈ 86.1 µM) | inactive | Active | Active | 17 |  | 
4 | COc1cc(-c2ccccc2)c(O)c(O)c1-c1ccccc1 [TERFEROL] |  |  |  |  |  |  | 0.96 | 0.82
